This is an account of results in the EternaBench riboswitch data.

The subject of this data set is MS2 coat protein. The data set is described as follows: apparent Kd, MS2 coat protein; higher = weaker binding; RNA-MaP array; FMN 200 µM where present. The essentials:
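Stalled E. coli RNA polymerase transcribed the designs on Illumina sequencing-chip clusters. SNAP-549-labelled MS2 coat protein was titrated from 0.7 or 1.5 nM, doubling to 3 µM, without and then with constant ligand, in 100 mM Tris-HCl pH 7.5, 80 mM KCl, 4 mM MgCl2, BSA, DTT, yeast tRNA and Tween-20. Per-cluster binding curves were fitted to green signal normalised to red-channel RNA signal and control-cluster median Fmax. The apparent Kd is the median of the filtered fits.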

The mark [1] stands for this setting: designed as: OFF switch for flavin mononucleotide, no ligand.
Setting [2] is: ligand present: flavin mononucleotide, designed as: OFF switch for flavin mononucleotide.
The mark [3] stands for this setting: ligand present: flavin mononucleotide, designed as: ON switch for flavin mononucleotide.
[4] abbreviates: designed as: ON switch for flavin mononucleotide, no ligand.

Usually apparent Kd stands for the concentration giving half-maximal binding under the conditions of the assay. Consider “CAGCUGAAUGUGAGGAUAUUACGAGCUUCGGCUCGUGAGAAGGCACAUGAGGAUCACCCAUGUCUCAACAGCUG”, for which the “apparent Kd” value is 38.5 nM under setting [1] and 540 nM under setting [2].
Consider “ACAUGAGGAUCUCCCAUGUAAAAUUAGGAUAUAUAACUGCACAUGAGGAUCACCCAUGUUUAACCGUAGAAGGGAUAAAUAAUU”, for which the “apparent Kd” value under setting [3] was found to be 786 nM.
As for “GUUUACGCAUGAGGAUAUGCUCGCAUUUCAAGAGCAGAAGGUAUGUCUUUAGACAUGAGGAUCACCCAUGUAUUUAUCAUUGUA”, the “apparent Kd” value under setting [4] is 187 nM and the “apparent Kd” value under setting [3] is 29.9 nM.
As for “GGGUACAUGGGAGGAUAUCAUGUAAAUACAUGAGGAUCACCCAUGUCGAUGGAGACAUCGGAGAUUGAGAAGGCCGAUGUACCG”, the “apparent Kd” value worked out at 21.1 nM under setting [4] and 37.8 nM under setting [3].
As to “AGCUGGUGACAGCAUCGAGCAAAACAUGAGGAUCACCCAUGUAGAAGGCUGUACGGUUACCGUACAGAGGAUAUACAAAGCUCG”, the “apparent Kd” value by setting is: under setting [1], 6.35 nM; under setting [2], 8.14 nM.
In the case of “AUACCUUAUGAGAAGGCGGUCAUGAAACAUGAUCGAGGAUAUCAUGUAAACAUGAGGAUCACCCAUGUAUGGGUAUUAUGGUAA”, the “apparent Kd” value was determined as 44.8 nM under setting [4] and 10.2 nM under setting [3].
The matching figures for “GGGAGUCUACAUGAGGAUCACCCAUGUGGUCCAGCAGGAACACAGGAUAUCCAAUGAGAUUCUCGGGAGAAGGGUGAAUGCUUA”: 107 nM and 174 nM.
For the sequence “CUUUCGUGAGGAUAUCAGUAGUAAAAUAAUAAAAUUACUACUGAGAAGGCACAUGAGGAUCACCCAUGUUCCUC”, the “apparent Kd” value runs as follows: under setting [1], 24.4 nM; under setting [2], 134 nM.
“CUCAUGUGAGGAUAUGUGAUCAACCUUCUGUAUAGAUGAUGACAGAAGGCACAUGAGGAUCACCCAUGUAGAUC”: the “apparent Kd” value reads like this: under setting [1], 68.9 nM; under setting [2], 57.1 nM.
The matching figures for “UAAAAGACUAGCAUUCUAAAGAUCACAUGAGGAUCACCCAUGUAGGAUAUGAGCAGAAAAUCUGCUCAGAAGGACAUGCUAGUC”: 5.51 nM and 6.02 nM.
The matching figures for “UGUUGGAGCAGAGGAUAUUACAUGAGGAUCACCCAUGUAUGAACCAAUAGCUGGAAACAGCAAUGUAAGAAGGCUGCUCCGACA”: 12.1 nM and 161 nM.
For “CUGUUACGUGUAGGAUAUGCAUAUUCCCAUUAUGCAGAAGGACAUGAGGAUCACCCAUGUAUGUUAUUAUCAUGUGUUACAUGC” the same measures were 34.6 nM and 153 nM.
For “GGAAACUACGAGAAGGACAUGUGGUCCUUCAGUUACAUGAGGAUCACCCAUGUAGGAUAUCGUAGUUUCAGGAUCGUGAGAUCC”, the “apparent Kd” value is, setting by setting: under setting [1], 33 nM; under setting [2], 12.8 nM.
As to “GUAUCUUAUGAGAAGGCGAUCAUGAAACAUGAUCGAGGAUAUCAUGUAAACAUGAGGAUCACCCAUGUAUGGGUAUUAUGGUAC”, the “apparent Kd” value is, setting by setting: under setting [4], 179 nM; under setting [3], 71.9 nM.
The matching figures for “GUGGUUGUCGUAGGAUAUGUAGGAUAUUCCUACAUGAGGAUCACCCAUGUUCGCAUGGAAGAAGGACAGAAGGACGAUGACCAU”: 1020 nM and 10.7 nM.
“GAUGAGGUAGGAUAUACGAGAAGAUAGGGUAGAUAGAGAACACAUGAGGAUCACCCAUGUAGAAGGACCAGUAG”: the “apparent Kd” value by setting is: under setting [1], 25.3 nM; under setting [2], 55.7 nM.
In the case of “AGACGACAACAUGAGGAUCACCCAUGUUCUAGUUUAGAGUCGCAGGAUAUGACUUCGAAGCUUAGUCAGAAGGGUGAAUUCACA”, the “apparent Kd” value runs as follows: under setting [4], 37.8 nM; under setting [3], 51 nM.
“UUGUUACGAUUAGGAUAUUAUAGAUUGAAUAGUAUGAUUUACAUGAGGAUCACCCAUGUUACAUUUAAGAAGGAAUCGAAUUAU”: the “apparent Kd” value turned out to be 21.1 nM under setting [1] and 16.9 nM under setting [2].
For “UAGAAUCGAGGAUAUACAUGAGGAUCACCCAUGUGUGGCCAUUUGGUGUGGUCGUCAGGUAGAAGGCGAUUACA” the same measures were 160 nM and 15.6 nM.
As for “UUCAUCAAUGAAGGAUAUCUAUGUCCAACAUGAGGAUCACCCAUGUUGAGGAUCACCUAUGUGUAGGAGAAGGUCAAUAUAACU”, the “apparent Kd” value under setting [4] worked out at 8.56 nM and the “apparent Kd” value under setting [3] is 8.54 nM.
As for “UCAUGAAGGGCAGGAUAUGGACAUGAGGAUCACCCAUGUACAUGGGAUUAUAUACUAAAUUAAUACUAGAAGGGUUACAUAAAU”, the “apparent Kd” value runs as follows: under setting [1], 47.9 nM; under setting [2], 23.1 nM.
For “AACAGCUCGUCAGGAUAUAUUUUCCUUUUAUGUAUUUAUGUACAUGAGGAUCACCCAUGUUGAUAGUAGAAGGGACGAGCUGAA” the same measures were 13.8 nM and 34.4 nM.
Turning to “GGUUUGCGGCAGGAUAUCCAUCCGCGGUAUGGUGGAGAAGGGCUGACAUGAGGAUCACCCAUGUGCGUCCUGGG”, the “apparent Kd” value runs as follows: under setting [1], 26.6 nM; under setting [2], 38.4 nM.
The matching figures for “CAGCAGUGUAAGAAGGCUGCUCCGAUAAGGAGCAGAGGAUAUUACAUGAGGAUCACCCAUGUAUGAACCAAUAGCUGAAAUAAA”: 9.12 nM and 85.3 nM.
For “AACUUGUCAGGAUAUCUUACAUUUGCAUCAUAGUUACCAUUGGAGAAGGGACAUGAGGAUCACCCAUGUUUGGU” the same measures were 41.3 nM and 39.3 nM.
The matching figures for “CCCACGAAAGUCGAACGAUGUACGAGAAGGACAAUAACAUGACAUGAGGAUCACCCAUGUGCCAUGUAGGAUAUCGUACAUGGG”: 8.55 nM and 8.17 nM.
Take “AGAACGUCAGGAUAUGCAACAACAAGUAAAUAGAGAAGAAGGCAGAAGGGACAUGAGGAUCACCCAUGUAAGAA”: the “apparent Kd” value reads like this: under setting [1], 36.6 nM; under setting [2], 36.3 nM.
For the sequence “UCAGAAGUCACAGGAUAUCCGGCGUAGCACACAGGAGAAGGGUGAUCACGAGCACAUGAGGAUCACCCAUGUGACAUUUGUGGG”, the “apparent Kd” value reads like this: under setting [4], 53.6 nM; under setting [3], 27.5 nM.
Consider “AACAAACAUGAGGAUCACCCAUGUCAGGAUAUGCAAACAACAAACAACAAACAACAAAGCAGAAGGGACAACAA”, for which the “apparent Kd” value under setting [1] came out at 23.7 nM and the “apparent Kd” value under setting [2] turned out to be 30.2 nM.
“ACAUAAAUUCGAGGAUAUCGGUGAUUUAAUUUACGAGAAGGCGAUAAAAGUUAUAAACUUAUAGACAUGAGGAUCACCCAUGUA”: the “apparent Kd” value under setting [4] worked out at 34.9 nM and the “apparent Kd” value under setting [3] is 33.1 nM.
Take “UUAAUUAACAAGAAGGCUAACAUGAGGAUCACCCAUGUUGUACAUGGAUAUAGAGGAUAUUGCUAAUAAUUAUUUAUCUUAAUU”: the “apparent Kd” value reads like this: under setting [1], 25.3 nM; under setting [2], 19.4 nM.
The matching figures for “AAGAAGGACGCAGGAUAUCCAGGACCUCCCGCAGGAGAAGGGCGAGACAUGUGGAUCACCCAGACAUGAGGAUCACCCAUGUAG”: 22.5 nM and 21 nM.
For “GGUACUCAAAGAGUACCAAUACGAACAUGAGGAUCACCCAUGUAGGAUAUGCUACUCAAAGAGUAGCAGAAGGACAUGUGCCAU” the same measures were 42 nM and 282 nM.
For “AGAAAUUAGUGAGGAUAUGCAUAAUGUGUAGCUGCAGAAGGCACGGACCACAAGACAUGAGGAUCACCCAUGUGGUAUAUAGAU” the same measures were 25.9 nM and 29.3 nM.
For the sequence “GUCGUGUGAGGAUAUGGAUCGACGCAGUGACAGUCAGCGACCUAGAAGGCACAUGAGGAUCACCCAUGUAUGUG”, the “apparent Kd” value reads like this: under setting [1], 54.6 nM; under setting [2], 97.5 nM.
For “UGUGCGUAUGUGAGGAUAUGCUGGUCCUUGGAUCGGCAGAAGGCACAUGAGGAUCACCCAUGUGGUGUCGUUCG”, the “apparent Kd” value was determined as 239 nM under setting [1] and 24 nM under setting [2].
